According to ChEMBL document CHEMBL1649574, “Prevalence and characterization of heterogeneous vancomycin-intermediate Staphylococcus aureus isolates from 14 cities in China” (2009):
Converted amounts (≈) assume the structure as drawn.

Assays:
Staphylococcus aureus [1] = assay: Antimicrobial activity against heterogeneous vancomycin-intermediate Staphylococcus aureus assessed as intermediate isolates by broth microdilution method; type: functional
Summary of the method: (§1)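 Daptomycin MICs by broth microdilution in BBL broth with calcium chloride added to a final calcium of 50 mg/liter, checked by biochemical analysis. Tested on the 200 MRSA blood isolates, grouped as hVISA/VISA or VSSA by PAP-AUC ratio relative to Mu3.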

Staphylococcus aureus [2] = assay: Antimicrobial activity against SCCmec type III vancomycin-intermediate Staphylococcus aureus isolate gz06040 by broth microdilution method
Staphylococcus aureus [3] = assay: Antimicrobial activity against heterogeneous vancomycin-intermediate Staphylococcus aureus assessed as growth inhibition at 0.125 times MIC; type: functional; design: scale not given: the % may be the effect or the level left
Staphylococcus aureus [4] = assay: Antimicrobial activity against vancomycin-susceptible Staphylococcus aureus assessed as growth inhibition at 0.125 times MIC; type: functional; design: scale not given: the % may be the effect or the level left
Staphylococcus aureus [5] = assay: Antimicrobial activity against SCCmec type III vancomycin-intermediate Staphylococcus aureus isolate 15b52 by broth microdilution method
Staphylococcus aureus [6] = assay: Antimicrobial activity against SCCmec type II vancomycin-intermediate Staphylococcus aureus isolate 4sy39 by broth microdilution method
Staphylococcus aureus [7] = assay: Antimicrobial activity against heterogeneous vancomycin-susceptible Staphylococcus aureus assessed as susceptible isolates by broth microdilution method; type: functional; summary of the method: as §1
Staphylococcus aureus [8] = assay: Antimicrobial activity against SCCmec type III vancomycin-intermediate Staphylococcus aureus isolate gz06051 by broth microdilution method
Staphylococcus aureus [9] = assay: Antimicrobial activity against SCCmec type II vancomycin-intermediate Staphylococcus aureus isolate 4sy32 by broth microdilution method
Staphylococcus aureus [10] = assay: Antimicrobial activity against SCCmec type III vancomycin-intermediate Staphylococcus aureus isolate b5k3578 by broth microdilution method
Staphylococcus aureus [11] = assay: Antimicrobial activity against SCCmec type II vancomycin-intermediate Staphylococcus aureus isolate 07b63 by broth microdilution method
Staphylococcus aureus [12] = assay: Antimicrobial activity against vancomycin-susceptible Staphylococcus aureus assessed as growth inhibition at 4 times MIC; type: functional; design: scale not given: the % may be the effect or the level left
Staphylococcus aureus [13] = assay: Antimicrobial activity against vancomycin-susceptible Staphylococcus aureus by broth microdilution method; type: functional
Summary of the method: (§2)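 Daptomycin MICs on the blood MRSA isolates were done by broth microdilution. The broth was supplemented with calcium chloride to a final calcium of 50 mg/liter, confirmed by biochemical analysis. Isolates were grouped by PAP-AUC ratio relative to Mu3 (VSSA <0.9; hVISA 0.9 to 1.3; VISA ≥1.3).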

Staphylococcus aureus [14] = assay: Antimicrobial activity against heterogeneous vancomycin-intermediate Staphylococcus aureus assessed as growth inhibition at 0.25 times MIC; type: functional; design: scale not given: the % may be the effect or the level left
Staphylococcus aureus [15] = assay: Antimicrobial activity against heterogeneous vancomycin-intermediate Staphylococcus aureus assessed as growth inhibition at 2 times MIC; type: functional; design: scale not given: the % may be the effect or the level left
Staphylococcus aureus [16] = assay: Antimicrobial activity against heterogeneous vancomycin-intermediate Staphylococcus aureus assessed as growth inhibition at 4 times MIC; type: functional; design: scale not given: the % may be the effect or the level left
Staphylococcus aureus [17] = assay: Antimicrobial activity against SCCmec type III vancomycin-intermediate Staphylococcus aureus isolate b2k3421 by broth microdilution method
Staphylococcus aureus [18] = assay: Antimicrobial activity against SCCmec type II vancomycin-intermediate Staphylococcus aureus isolate b2k4781 by broth microdilution method
Staphylococcus aureus [19] = assay: Antimicrobial activity against heterogeneous vancomycin-intermediate Staphylococcus aureus assessed as growth inhibition at 16 times MIC; type: functional; design: scale not given: the % may be the effect or the level left
Staphylococcus aureus [20] = assay: Antimicrobial activity against heterogeneous vancomycin-intermediate Staphylococcus aureus by broth microdilution method; type: functional; summary of the method: as §2
Staphylococcus aureus [21] = assay: Antimicrobial activity against heterogeneous vancomycin-susceptible Staphylococcus aureus assessed as intermediate isolates by broth microdilution method; type: functional; summary of the method: as §1
Staphylococcus aureus [22] = assay: Antimicrobial activity against vancomycin-susceptible Staphylococcus aureus assessed as growth inhibition at 16 times MIC; type: functional; design: scale not given: the % may be the effect or the level left
Staphylococcus aureus [23] = assay: Antimicrobial activity against vancomycin-intermediate Staphylococcus aureus by broth microdilution method
Staphylococcus aureus [24] = assay: Antimicrobial activity against heterogeneous vancomycin-intermediate Staphylococcus aureus assessed as susceptible isolates by broth microdilution method; type: functional; summary of the method: as §1
Staphylococcus aureus [25] = assay: Antimicrobial activity against SCCmec type II vancomycin-intermediate Staphylococcus aureus isolate sh06024 by broth microdilution method
Staphylococcus aureus [26] = assay: Antimicrobial activity against heterogeneous vancomycin-intermediate Staphylococcus aureus assessed as growth inhibition at 0.5 times MIC; type: functional; design: scale not given: the % may be the effect or the level left
Staphylococcus aureus [27] = assay: Antimicrobial activity against SCCmec type III vancomycin-intermediate Staphylococcus aureus isolate b5k3529 by broth microdilution method
Staphylococcus aureus [28] = assay: Antimicrobial activity against SCCmec type II vancomycin-intermediate Staphylococcus aureus isolate 6zjsau7 by broth microdilution method
Staphylococcus aureus [29] = assay: Antimicrobial activity against SCCmec type III vancomycin-intermediate Staphylococcus aureus isolate xa07029 by broth microdilution method
Staphylococcus aureus [30] = assay: Antimicrobial activity against vancomycin-susceptible Staphylococcus aureus assessed as growth inhibition at 0.25 times MIC; type: functional; design: scale not given: the % may be the effect or the level left
Staphylococcus aureus [31] = assay: Antimicrobial activity against SCCmec type IV vancomycin-intermediate Staphylococcus aureus isolate 06b41 by broth microdilution method; type: functional; summary of the method: as §2
Staphylococcus aureus [32] = assay: Antimicrobial activity against vancomycin-susceptible Staphylococcus aureus assessed as growth inhibition at 2 times MIC; type: functional; design: scale not given: the % may be the effect or the level left
Staphylococcus aureus [33] = assay: Antimicrobial activity against vancomycin-susceptible Staphylococcus aureus assessed as growth inhibition at MIC; type: functional; design: scale not given: the % may be the effect or the level left
Staphylococcus aureus [34] = assay: Antimicrobial activity against SCCmec type III vancomycin-intermediate Staphylococcus aureus isolate 5zjsau3 by broth microdilution method
Staphylococcus aureus [35] = assay: Antimicrobial activity against SCCmec type III vancomycin-intermediate Staphylococcus aureus isolate b3k5923 by broth microdilution method
Staphylococcus aureus [36] = assay: Antimicrobial activity against SCCmec type III vancomycin-intermediate Staphylococcus aureus isolate sh07043 by broth microdilution method; type: functional; summary of the method: as §2
Staphylococcus aureus [37] = assay: Antimicrobial activity against SCCmec type III vancomycin-intermediate Staphylococcus aureus isolate 11b091 by broth microdilution method
Staphylococcus aureus [38] = assay: Antimicrobial activity against SCCmec type III vancomycin-intermediate Staphylococcus aureus isolate b3k2345 by broth microdilution method
Staphylococcus aureus [39] = assay: Antimicrobial activity against SCCmec type III vancomycin-intermediate Staphylococcus aureus isolate b4k6307 by broth microdilution method
Staphylococcus aureus [40] = assay: Antimicrobial activity against SCCmec type III vancomycin-intermediate Staphylococcus aureus isolate b6k1642 by broth microdilution method
Staphylococcus aureus [41] = assay: Antimicrobial activity against SCCmec type III vancomycin-intermediate Staphylococcus aureus isolate bd4768 by broth microdilution method
Staphylococcus aureus [42] = assay: Antimicrobial activity against vancomycin-susceptible Staphylococcus aureus assessed as growth inhibition at 0.5 times MIC; type: functional; design: scale not given: the % may be the effect or the level left
Staphylococcus aureus [43] = assay: Antimicrobial activity against SCCmec type III vancomycin-intermediate Staphylococcus aureus isolate zj07028 by broth microdilution method
Staphylococcus aureus [44] = assay: Antimicrobial activity against SCCmec type III vancomycin-intermediate Staphylococcus aureus isolate 13b16 by broth microdilution method
Staphylococcus aureus [45] = assay: Antimicrobial activity against heterogeneous vancomycin-intermediate Staphylococcus aureus assessed as growth inhibition at MIC; type: functional; design: scale not given: the % may be the effect or the level left
Staphylococcus aureus [46] = assay: Antimicrobial activity against SCCmec type III vancomycin-intermediate Staphylococcus aureus isolate gz07030 by broth microdilution method
Staphylococcus aureus [47] = assay: Antimicrobial activity against SCCmec type III vancomycin-intermediate Staphylococcus aureus isolate b6k7974 by broth microdilution method; type: functional; summary of the method: as §2
Staphylococcus aureus [48] = assay: Antimicrobial activity against SCCmec type III vancomycin-intermediate Staphylococcus aureus isolate gs07022 by broth microdilution method

Q: For `CCCCCCCCCC(=O)N[C@@H](Cc1c[nH]c2ccccc12)C(=O)N[C@H](CC(N)=O)C(=O)N[C@@H](CC(=O)O)C(=O)N[C@@H]1C(=O)NCC(=O)N[C@@H](CCCN)C(=O)N[C@@H](CC(=O)O)C(=O)N[C@H](C)C(=O)N[C@@H](CC(=O)O)C(=O)NCC(=O)N[C@H](CO)C(=O)N[C@@H]([C@H](C)CC(=O)O)C(=O)N[C@@H](CC(=O)c2ccccc2N)C(=O)O[C@@H]1C`, which Activity (Staphylococcus aureus [1]) is on record?
A: 0%

Q: What about the MIC (Staphylococcus aureus [2]) of the same compound?
A: 0.5 µg/mL (≈ 0.309 µM)

Q: What about the Activity (Staphylococcus aureus [3]) of the same compound?
A: 0%

Q: What about the Activity (Staphylococcus aureus [4]) of the same compound?
A: 0.58%

Q: And the MIC (Staphylococcus aureus [5])?
A: 0.5 µg/mL (≈ 0.309 µM)

Q: What about the MIC (Staphylococcus aureus [6]) of the same compound?
A: 0.5 µg/mL (≈ 0.309 µM)

Q: And the Activity (Staphylococcus aureus [7])?
A: 100%

Q: And the MIC (Staphylococcus aureus [8])?
A: 0.25 µg/mL (≈ 0.154 µM)

Q: And the MIC (Staphylococcus aureus [9])?
A: 0.5 µg/mL (≈ 0.309 µM)

Q: What about the MIC (Staphylococcus aureus [10]) of the same compound?
A: 0.5 µg/mL (≈ 0.309 µM)

Q: What about the MIC (Staphylococcus aureus [11]) of the same compound?
A: 0.5 µg/mL (≈ 0.309 µM)

Q: What about the Activity (Staphylococcus aureus [12]) of the same compound?
A: 100%

Q: What about the MIC50 (Staphylococcus aureus [13]) of the same compound?
A: 0.5 µg/mL (≈ 0.309 µM)

Q: What about the MIC90 (Staphylococcus aureus [13]) of the same compound?
A: 0.5 µg/mL (≈ 0.309 µM)

Q: And the Activity (Staphylococcus aureus [14])?
A: 14.8%

Q: And the Activity (Staphylococcus aureus [15])?
A: 100%

Q: What about the Activity (Staphylococcus aureus [16]) of the same compound?
A: 100%

Q: And the MIC (Staphylococcus aureus [17])?
A: 0.5 µg/mL (≈ 0.309 µM)

Q: What about the MIC (Staphylococcus aureus [18]) of the same compound?
A: 0.5 µg/mL (≈ 0.309 µM)

Q: And the Activity (Staphylococcus aureus [19])?
A: 100%

Q: What about the MIC50 (Staphylococcus aureus [20]) of the same compound?
A: 0.5 µg/mL (≈ 0.309 µM)

Q: And the MIC90 (Staphylococcus aureus [20])?
A: 1 µg/mL (≈ 0.617 µM)

Q: And the Activity (Staphylococcus aureus [21])?
A: 0%

Q: What about the Activity (Staphylococcus aureus [22]) of the same compound?
A: 100%

Q: And the MIC (Staphylococcus aureus [23])?
A: 0.5 µg/mL (≈ 0.309 µM)

Q: And the Activity (Staphylococcus aureus [24])?
A: 100%

Q: And the MIC (Staphylococcus aureus [25])?
A: 0.5 µg/mL (≈ 0.309 µM)

Q: And the Activity (Staphylococcus aureus [26])?
A: 88.9%

Q: And the MIC (Staphylococcus aureus [27])?
A: 0.5 µg/mL (≈ 0.309 µM)

Q: What about the MIC (Staphylococcus aureus [28]) of the same compound?
A: 0.25 µg/mL (≈ 0.154 µM)

Q: And the MIC (Staphylococcus aureus [29])?
A: 0.5 µg/mL (≈ 0.309 µM)

Q: And the Activity (Staphylococcus aureus [30])?
A: 10.7%

Q: And the MIC (Staphylococcus aureus [31])?
A: 1 µg/mL (≈ 0.617 µM)

Q: What about the Activity (Staphylococcus aureus [32]) of the same compound?
A: 100%

Q: What about the Activity (Staphylococcus aureus [33]) of the same compound?
A: 100%

Q: What about the MIC (Staphylococcus aureus [34]) of the same compound?
A: 0.5 µg/mL (≈ 0.309 µM)

Q: What about the MIC (Staphylococcus aureus [35]) of the same compound?
A: 0.25 µg/mL (≈ 0.154 µM)

Q: What about the MIC (Staphylococcus aureus [36]) of the same compound?
A: 1 µg/mL (≈ 0.617 µM)

Q: And the MIC (Staphylococcus aureus [37])?
A: 0.5 µg/mL (≈ 0.309 µM)

Q: What about the MIC (Staphylococcus aureus [38]) of the same compound?
A: 0.5 µg/mL (≈ 0.309 µM)

Q: What about the MIC (Staphylococcus aureus [39]) of the same compound?
A: 0.25 µg/mL (≈ 0.154 µM)

Q: And the MIC (Staphylococcus aureus [40])?
A: 0.5 µg/mL (≈ 0.309 µM)

Q: What about the MIC (Staphylococcus aureus [41]) of the same compound?
A: 0.5 µg/mL (≈ 0.309 µM)

Q: What about the Activity (Staphylococcus aureus [42]) of the same compound?
A: 95.1%

Q: What about the MIC (Staphylococcus aureus [43]) of the same compound?
A: 0.5 µg/mL (≈ 0.309 µM)

Q: What about the MIC (Staphylococcus aureus [44]) of the same compound?
A: 0.5 µg/mL (≈ 0.309 µM)

Q: And the Activity (Staphylococcus aureus [45])?
A: 100%

Q: What about the MIC (Staphylococcus aureus [46]) of the same compound?
A: 0.5 µg/mL (≈ 0.309 µM)

Q: What about the MIC (Staphylococcus aureus [47]) of the same compound?
A: 1 µg/mL (≈ 0.617 µM)

Q: What about the MIC (Staphylococcus aureus [48]) of the same compound?
A: 0.5 µg/mL (≈ 0.309 µM)
